The source made the active and inactive calls. The rule behind the calls is not given here. Residues, ends and D or L forms follow the SMILES beside them. *: point of attachment. Fmoc = O=C(OCC1c2ccccc2-c2ccccc21)*; Cbz = O=C(OCc1ccccc1)*; Boc = CC(C)(C)OC(=O)*; Bz = O=C(c1ccccc1)*
What was measured:
Assay type in all cases: cell-based
[1] = biological target: Sodium channel protein type 8 subunit alpha (Homo sapiens) (UniProt Q9UQD0); assay: Inhibition of Nav1.6 (unknown origin) expressed in HEK293 cells assessed as V1/2 of steady-state of inactivation at 10 uM after 1 hr at -70 mV holding potential by whole cell patch clamp method (reference value: […])
Sodium channel protein type 8 subunit alpha (Homo sapiens), sequence (Q9UQD0 whole entry, looked up): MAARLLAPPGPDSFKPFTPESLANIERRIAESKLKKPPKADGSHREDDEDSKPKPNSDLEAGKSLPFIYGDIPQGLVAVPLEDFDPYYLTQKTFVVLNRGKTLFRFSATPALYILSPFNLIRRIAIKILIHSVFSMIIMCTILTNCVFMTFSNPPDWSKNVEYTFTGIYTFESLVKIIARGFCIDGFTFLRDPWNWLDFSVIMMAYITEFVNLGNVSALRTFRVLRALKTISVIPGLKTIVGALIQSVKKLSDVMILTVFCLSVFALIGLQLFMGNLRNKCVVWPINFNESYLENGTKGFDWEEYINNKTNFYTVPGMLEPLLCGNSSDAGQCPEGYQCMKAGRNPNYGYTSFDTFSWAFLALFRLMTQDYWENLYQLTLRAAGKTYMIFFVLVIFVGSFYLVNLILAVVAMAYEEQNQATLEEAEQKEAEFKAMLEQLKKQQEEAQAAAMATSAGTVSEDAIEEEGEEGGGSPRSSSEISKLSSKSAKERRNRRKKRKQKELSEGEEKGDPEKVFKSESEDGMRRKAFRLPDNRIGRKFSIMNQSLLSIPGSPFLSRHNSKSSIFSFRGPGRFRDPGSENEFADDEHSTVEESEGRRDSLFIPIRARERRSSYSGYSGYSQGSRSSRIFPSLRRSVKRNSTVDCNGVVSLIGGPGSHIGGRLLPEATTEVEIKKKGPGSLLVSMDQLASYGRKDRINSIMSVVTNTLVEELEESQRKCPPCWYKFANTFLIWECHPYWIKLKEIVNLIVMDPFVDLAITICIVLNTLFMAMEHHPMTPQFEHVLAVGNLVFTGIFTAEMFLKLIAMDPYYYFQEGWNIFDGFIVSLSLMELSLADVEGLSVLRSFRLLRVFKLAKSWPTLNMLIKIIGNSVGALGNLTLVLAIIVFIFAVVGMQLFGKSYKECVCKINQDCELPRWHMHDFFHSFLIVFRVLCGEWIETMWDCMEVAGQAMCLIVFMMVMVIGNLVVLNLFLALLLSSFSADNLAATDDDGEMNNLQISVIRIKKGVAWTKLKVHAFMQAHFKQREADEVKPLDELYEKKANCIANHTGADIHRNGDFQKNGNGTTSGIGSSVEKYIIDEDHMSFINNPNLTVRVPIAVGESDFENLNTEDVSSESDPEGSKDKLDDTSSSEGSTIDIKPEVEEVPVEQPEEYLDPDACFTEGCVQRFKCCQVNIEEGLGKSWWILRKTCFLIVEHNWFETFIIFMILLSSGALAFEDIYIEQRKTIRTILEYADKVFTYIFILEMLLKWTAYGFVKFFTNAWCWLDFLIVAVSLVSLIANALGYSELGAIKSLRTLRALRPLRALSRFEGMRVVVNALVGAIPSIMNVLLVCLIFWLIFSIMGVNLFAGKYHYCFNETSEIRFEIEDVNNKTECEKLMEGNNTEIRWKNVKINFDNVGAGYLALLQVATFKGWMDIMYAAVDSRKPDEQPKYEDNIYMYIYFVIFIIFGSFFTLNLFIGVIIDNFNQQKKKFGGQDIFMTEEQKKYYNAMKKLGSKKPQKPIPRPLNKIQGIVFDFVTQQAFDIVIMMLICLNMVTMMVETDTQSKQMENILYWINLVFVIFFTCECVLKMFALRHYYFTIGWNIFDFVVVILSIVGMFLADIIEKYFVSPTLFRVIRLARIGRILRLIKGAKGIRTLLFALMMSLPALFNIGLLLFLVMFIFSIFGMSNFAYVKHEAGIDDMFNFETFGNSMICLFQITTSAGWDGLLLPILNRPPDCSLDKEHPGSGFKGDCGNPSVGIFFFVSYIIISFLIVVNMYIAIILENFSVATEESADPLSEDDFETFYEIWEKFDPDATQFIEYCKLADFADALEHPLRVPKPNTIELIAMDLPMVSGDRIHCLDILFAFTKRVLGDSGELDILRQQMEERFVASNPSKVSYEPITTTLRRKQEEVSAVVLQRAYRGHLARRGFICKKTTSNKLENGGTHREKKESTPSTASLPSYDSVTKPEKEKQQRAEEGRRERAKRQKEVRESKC

HEK293 = assay: Cytotoxicity against HEK293 cells assessed as reduction in cell viability at 50 uM by LDH release assay; conditions: human, hek293, 50 µM
How it was run: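 LDH release cytotoxicity assay in HEK293 cells, compounds given at 50 μM final. Read-out is % cytotoxicity. Data are mean ± S.E.M.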

[2] = biological target: Sodium channel protein type 8 subunit alpha (Homo sapiens) (UniProt Q9UQD0); assay: Inhibition of Nav1.6 (unknown origin) expressed in HEK293 cells assessed as activation constant at 10 uM after 1 hr at -70 mV holding potential by whole cell patch clamp method (reference value: 3.4 +/- 0.2 mV)
[3] = biological target: Luciferin 4-monooxygenase (Photinus pyralis) (UniProt P08659); assay: Effect on firefly luciferase activity expressed in HEK293 cells at 50 uM by luminescence assay
Luciferin 4-monooxygenase (Photinus pyralis), sequence (P08659 whole entry): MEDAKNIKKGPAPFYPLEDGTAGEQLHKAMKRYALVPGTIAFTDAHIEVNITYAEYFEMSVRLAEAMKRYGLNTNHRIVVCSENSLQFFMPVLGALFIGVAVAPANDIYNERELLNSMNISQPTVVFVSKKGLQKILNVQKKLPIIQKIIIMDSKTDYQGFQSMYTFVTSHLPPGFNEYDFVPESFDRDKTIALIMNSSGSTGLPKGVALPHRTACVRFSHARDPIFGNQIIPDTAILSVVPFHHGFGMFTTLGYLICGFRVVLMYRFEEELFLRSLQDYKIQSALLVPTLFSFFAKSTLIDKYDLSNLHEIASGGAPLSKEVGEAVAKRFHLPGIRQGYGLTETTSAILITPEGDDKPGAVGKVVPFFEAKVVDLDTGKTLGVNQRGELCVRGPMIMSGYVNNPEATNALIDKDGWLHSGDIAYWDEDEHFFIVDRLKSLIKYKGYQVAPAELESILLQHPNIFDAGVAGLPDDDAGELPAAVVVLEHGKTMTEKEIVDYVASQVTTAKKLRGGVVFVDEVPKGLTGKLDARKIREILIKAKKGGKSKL
How it was run: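 HEK293 cells transiently transfected with full-length Photinus (firefly) luciferase. Compounds dissolved in DMSO and diluted in medium to 50 μM final in 0.5% DMSO. Luminescence expressed as % of maximal, relative to 0.5% DMSO vehicle.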

[4] = biological target: Sodium channel protein type 8 subunit alpha (Homo sapiens) (UniProt Q9UQD0); assay: Inhibition of Nav1.6 (unknown origin) expressed in HEK293 cells assessed as inactivation time constant at 10 uM after 1 hr at -70 mV holding potential by whole cell patch clamp method (reference value: 2.04 +/- 0.3 milliseconds)
[5] = biological target: T1, Fibroblast growth factor 14/SCN8A (Homo sapiens) (UniProt Q9UQD0+Q92915); assay: Inhibition of Cluc-FGF14 (unknown origin)/CD4-Nav1.6-Nluc (unknown origin) protein-protein interaction using FGF14/NAV1.6 using HEK293 cells expressing FGF14/Nav1.6 by split luciferase complementation assay
T1 sequence (Q92915 whole entry, looked up): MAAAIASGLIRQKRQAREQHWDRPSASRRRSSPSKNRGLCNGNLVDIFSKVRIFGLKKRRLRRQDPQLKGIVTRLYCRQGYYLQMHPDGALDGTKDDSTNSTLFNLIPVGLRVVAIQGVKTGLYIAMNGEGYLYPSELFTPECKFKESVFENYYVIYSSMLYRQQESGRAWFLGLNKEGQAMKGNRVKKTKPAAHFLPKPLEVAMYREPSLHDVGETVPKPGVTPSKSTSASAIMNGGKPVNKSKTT
T1 sequence (Q9UQD0 whole entry, looked up): as the sequence (Q9UQD0 whole entry, looked up) above
How it was run: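 Split-luciferase complementation in HEK293 cells expressing Cluc-FGF14 and CD4-Nav1.6-Nluc. Five-point dose response at 1, 10, 25, 50 and 100 μM.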

[6] = biological target: T1, Fibroblast growth factor 14/SCN8A (Homo sapiens); assay: Modulation of Cluc-FGF14 (unknown origin)/CD4-Nav1.6-Nluc (unknown origin) protein-protein interaction using FGF14/NAV1.6 using HEK293 cells expressing FGF14/Nav1.6 assessed as luminescent response at 50 uM by split luciferase complementation assay relative to control
How it was run: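 Split-luciferase complementation in HEK293 cells co-transfected with Cluc-FGF14 and CD4-Nav1.6-Nluc plasmids. Compounds in DMSO, diluted in medium to 50 μM final, 0.5% DMSO. Luminescence reported as % maximal vs 0.5% DMSO vehicle.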

Structure (SMILES) | V1/2 [1] | Activity (HEK293) | Kact [2] | Activity [3] | TIME [4] | inhibition [5] | Activity [6]
COC(=O)[C@H](CCCCNC(=O)OCC1c2ccccc2-c2ccccc21)NC(=O)[C@@H]1CCCN1C(=O)[C@H](CC(C)C)NC(=O)[C@H](Cc1ccccc1)NC(C)=O (Ac-FLPK(Fmoc)-OMe) | -57.7 mV | Non-Toxic | 3.9 mV | inactive | 5.69e-07 h | Dose-dependent effect | –
CC(=O)N1CCC[C@H]1C(=O)N[C@@H](CC(C)C)C(=O)N[C@@H](CCCCNC(=O)OC(C)(C)C)C(N)=O (Ac-Pro-Leu-Lys(Boc)-NH2) | – | – | – | inactive | – | – | –
CC(C)C[C@H](NC(=O)[C@H](Cc1ccccc1)NC(=O)c1ccccc1)C(=O)N1CCC[C@H]1C(=O)N[C@@H](CCCCNC(=O)OC(C)(C)C)C(N)=O (Bz-FLPK(Boc)-NH2) | – | Non-Toxic | – | inactive | – | Dose-dependent effect | –
CC(C)C[C@H](NC(=O)[C@H](Cc1ccccc1)NC(=O)OCc1ccccc1)C(=O)N1CCC[C@H]1C(=O)N[C@@H](CCCCNC(=O)OC(C)(C)C)C(N)=O (Cbz-FLPK(Boc)-NH2) | – | – | – | inactive | – | – | –
COC(=O)[C@H](CCCCNC(=O)OCC1c2ccccc2-c2ccccc21)NC(=O)[C@@H]1CCCN1C(=O)[C@H](CC(C)C)NC(=O)[C@@H](N)Cc1ccccc1 (H-FLPK(Fmoc)-OMe) | – | – | – | inactive | – | – | 124%
CC(C)C[C@H](N)C(=O)N1CCC[C@H]1C(=O)N[C@@H](CCCCN)C(N)=O (H-Leu-Pro-Lys-NH2) | – | Non-Toxic | – | inactive | – | – | 142%

Reference: ChEMBL document CHEMBL4330098, “Identification of peptidomimetics as novel chemical probes modulating fibroblast growth factor 14 (FGF14) and voltage-gated sodium channel 1.6 (Nav1.6) protein-protein interactions” (Bioorg Med Chem Lett, 2019)
